This is an account of results in ChEMBL document CHEMBL1153025, “Triterpene glycosides from the underground parts of Caulophyllum thalictroides” (J Nat Prod, 2009).

Structures are written as SMILES. ≈ marks a conversion by molar mass, not a printed value.

Assay [1] relates to HL-60. Description: Cytotoxicity against human HL60 cells up to 20 ug/ml after 72 hrs by MTT assay. Type of assay: functional, cell-based. The method, boiled down: (§1)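 HL-60 (JCRB 0085) cells in RPMI 1640 with 10% FBS, L-glutamine, penicillin G and streptomycin, seeded at 4 × 10^4 cells/mL, preincubated 24 h at 37 °C in 5% CO2. Sample added in EtOH-H2O (1:1) to final 0.1-20 µg/mL; vehicle in controls. After 72 h, MTT 4 h, centrifuged, formazan dissolved in DMSO. Mean ± SEM of three experiments in triplicate.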
A general note: Tetrazolium dyes change colour on reduction, which living cells bring about.

For assay [2], the system named is HL-60. Description: Cytotoxicity against human HL60 cells after 72 hrs by MTT assay. Type of assay: functional, cell-based. To be noted: HL-60, 72 h. The method, boiled down: as §1

With `C[C@@H]1O[C@@H](O[C@H]2[C@H](O)[C@@H](O)[C@H](OC[C@H]3O[C@@H](OC(=O)[C@]45CCC(C)(C)C[C@H]4C4=CC[C@@H]6[C@@]7(C)CC[C@H](O)[C@@](C)(CO)[C@@H]7CC[C@@]6(C)[C@]4(C)CC5)[C@H](O)[C@@H](O)[C@@H]3O)O[C@@H]2CO)[C@H](O)[C@H](O)[C@H]1O`, the Activity entry in the assay on HL-60 [1] is “Not toxic”.

Consider `CC1(C)CC[C@]2(C(=O)O[C@@H]3O[C@H](CO)[C@@H](O)[C@H](O)[C@H]3O)[C@H](O)C[C@]3(C)C(=CC[C@@H]4[C@@]5(C)CC[C@H](O[C@@H]6OC[C@H](O)[C@H](O)[C@H]6O)[C@@](C)(CO)[C@@H]5CC[C@]43C)[C@@H]2C1`, for which the Activity entry in the assay on HL-60 [1] was “Not toxic”. Same read-out and setting: then `CC1(C)CC[C@@]23CC[C@]4(C)[C@@](OC2=O)([C@@H]3C1)[C@H]1O[C@H]1[C@@H]1[C@@]2(C)CC[C@H](O[C@@H]3OC[C@H](O)[C@H](O)[C@H]3O[C@@H]3O[C@H](CO)[C@@H](O)[C@H](O)[C@H]3O)[C@@](C)(CO)[C@@H]2CC[C@]14C`, with “Not toxic”; and `CC1(C)CC[C@]2(C(=O)O)[C@H](O)C[C@]3(C)C(=CC[C@@H]4[C@@]5(C)CC[C@H](O[C@@H]6OC[C@H](O)[C@H](O)[C@H]6O)[C@@](C)(CO)[C@@H]5CC[C@]43C)[C@@H]2C1`, with “Not toxic”. On the same count and under the same terms, to `C[C@@H]1O[C@@H](O[C@H]2[C@H](O)[C@@H](O)[C@H](OC[C@H]3O[C@@H](OC(=O)[C@]45CCC(C)(C)C[C@H]4C4=CC[C@@H]6[C@@]7(C)CC[C@H](O[C@@H]8OC[C@H](O)[C@H](O)[C@H]8O)[C@@](C)(CO)[C@@H]7CC[C@@]6(C)[C@]4(C)CC5)[C@H](O)[C@@H](O)[C@@H]3O)O[C@@H]2CO)[C@H](O)[C@H](O)[C@H]1O` belongs “Not toxic”; to `CC1(C)CC[C@@]23C(=O)O[C@]4([C@@H]2C1)[C@H]1O[C@H]1[C@@H]1[C@@]2(C)CC[C@H](O[C@@H]5OC[C@H](O)[C@H](O)[C@H]5O)[C@@](C)(CO)[C@@H]2CC[C@@]1(C)[C@]4(C)C[C@H]3O`, “Not toxic”. On to `CC1(C)CC[C@]2(C(=O)O)[C@H](O)C[C@]3(C)C(=CC[C@@H]4[C@@]5(C)CC[C@H](O[C@@H]6OC[C@H](O)[C@H](O)[C@H]6O)C(C)(C)[C@@H]5CC[C@]43C)[C@@H]2C1`, for which inhibition with HL-60 [2] was half-maximal at 5.6 µg/mL (≈ 9.26 µM) (IC50).

For the compound `CC1(C)CC[C@]2(C(=O)O[C@@H]3O[C@H](CO[C@@H]4O[C@H](CO)[C@@H](O)[C@H](O)[C@H]4O)[C@@H](O)[C@H](O)[C@H]3O)[C@H](O)C[C@]3(C)C(=CC[C@@H]4[C@@]5(C)CC[C@H](O[C@@H]6OC[C@H](O)[C@H](O)[C@H]6O)[C@@](C)(CO)[C@@H]5CC[C@]43C)[C@@H]2C1`, the Activity entry in the assay on HL-60 [1] was “Not toxic”. As to `CC1(C)CC[C@]2(C(=O)O)[C@H](O)C[C@]3(C)C(=CC[C@@H]4[C@@]5(C)CC[C@H](O[C@@H]6OC[C@H](O)[C@H](O)[C@H]6O[C@@H]6O[C@H](CO)[C@@H](O)[C@H](O)[C@H]6O)[C@@](C)(CO)[C@@H]5CC[C@]43C)[C@@H]2C1`, in the assay on HL-60 [1], the Activity entry was “Not toxic”.

`CC1(C)CC[C@]2(C(=O)O)CC[C@]3(C)C(=CC[C@@H]4[C@@]5(C)CC[C@H](O[C@@H]6OC[C@H](O)[C@H](O)[C@H]6O[C@@H]6O[C@H](CO)[C@@H](O)[C@H](O)[C@H]6O)[C@@](C)(CO)[C@@H]5CC[C@]43C)[C@@H]2C1` yielded an IC50 with HL-60 [2] of 15.9 µg/mL (≈ 20.7 µM). Take `CC1(C)CC[C@@]2(C(=O)O)C(=C3C=C[C@@H]4[C@@]5(C)CC[C@H](O[C@@H]6OC[C@H](O)[C@H](O)[C@H]6O)[C@@](C)(CO)[C@@H]5CC[C@@]4(C)[C@]3(C)C[C@H]2O)C1`: the Activity result in the assay on HL-60 [1] was “Not toxic”. `CC1(C)CC[C@]2(C(=O)O)[C@H](O)C[C@]3(C)C(=CC[C@@H]4[C@@]5(C)CC[C@H](O[C@@H]6OC[C@H](O)[C@H](O)[C@H]6O[C@@H]6O[C@H](CO)[C@@H](O)[C@H](O)[C@H]6O)C(C)(C)[C@@H]5CC[C@]43C)[C@@H]2C1` returned an IC50 in the assay on HL-60 [2] of 11.8 µg/mL (≈ 15.4 µM). For `C[C@@H]1O[C@@H](O[C@H]2[C@H](O)[C@@H](O)[C@H](OC[C@H]3O[C@@H](OC(=O)[C@]45CCC(C)(C)C[C@H]4C4=CC[C@@H]6[C@@]7(C)CC[C@H](O[C@@H]8OC[C@H](O)[C@H](O)[C@H]8O[C@@H]8O[C@H](CO)[C@@H](O)[C@H](O)[C@H]8O)C(C)(C)[C@@H]7CC[C@@]6(C)[C@]4(C)CC5)[C@H](O)[C@@H](O)[C@@H]3O)O[C@@H]2CO)[C@H](O)[C@H](O)[C@H]1O`, the Activity entry with HL-60 [1] was “Not toxic”. `COc1cc([C@@H]2c3cc4c(cc3[C@@H](O[C@@H]3O[C@@H]5CO[C@@H](C)O[C@H]5[C@H](O)[C@H]3O)[C@H]3COC(=O)[C@H]23)OCO4)cc(OC)c1O` [ETOPOSIDE] returned an IC50 with HL-60 [2] of 0.26 µg/mL (≈ 0.442 µM). With `C[C@H]1[C@@H]2[C@H]3CC[C@@H]4[C@@]5(C)CC[C@H](O[C@@H]6OC[C@H](O)[C@H](O)[C@H]6O[C@@H]6O[C@H](CO)[C@@H](O)[C@H](O)[C@H]6O)C(C)(C)[C@@H]5CC[C@@]4(C)[C@]3(C)CC[C@@]23CC[C@]1(C)OC3=O`, the Activity entry in the assay with HL-60 [1] was “Not toxic”.

For the compound `CC1(C)CC[C@]2(C(=O)O)CC[C@]3(C)C(=CC[C@@H]4[C@@]5(C)CC[C@H](O[C@@H]6OC[C@H](O)[C@H](O)[C@H]6O)C(C)(CO)[C@@H]5CC[C@]43C)[C@@H]2C1` (stereo partly drawn), the IC50 in the assay on HL-60 [2] turned out to be 12.5 µg/mL (≈ 20.7 µM). Consider `C[C@H]1[C@@H]2C3CC[C@@H]4[C@@]5(C)CC[C@H](O[C@@H]6OC[C@H](O)[C@H](O)[C@H]6O[C@@H]6O[C@H](CO)[C@@H](O)[C@H](O)[C@H]6O)C(C)(C)[C@@H]5CC[C@@]4(C)[C@]3(C)CC[C@@]2(C(=O)O)CC[C@@]1(C)O` (stereo partly drawn), for which the Activity entry in the assay with HL-60 [1] was “Not toxic”. Compound `CC1(C)CC[C@]2(C(=O)O)CC[C@]3(C)C(=CC[C@@H]4[C@@]5(C)CC[C@H](O[C@@H]6OC[C@H](O)[C@H](O)[C@H]6O)[C@@](C)(C=O)[C@@H]5CC[C@]43C)[C@@H]2C1` displayed a half-maximal inhibitory concentration (IC50) in the assay with HL-60 [2] of 4.8 µg/mL (≈ 7.96 µM). On to `C[C@@H]1O[C@@H](O[C@H]2[C@H](O)[C@@H](O)[C@H](OC[C@H]3O[C@@H](OC(=O)[C@]45CCC(C)(C)C[C@H]4C4=CC[C@@H]6[C@@]7(C)CC[C@H](O[C@@H]8OC[C@H](O)[C@H](O)[C@H]8O)[C@@](C)(CO)[C@@H]7CC[C@@]6(C)[C@]4(C)C[C@H]5O)[C@H](O)[C@@H](O)[C@@H]3O)O[C@@H]2CO)[C@H](O)[C@H](O)[C@H]1O`, for which, in the assay with HL-60 [1], the Activity entry is “Not toxic”. For `CC1(C)CC[C@]2(C(=O)O)[C@H](O)C[C@]3(C)C(=CC[C@@H]4[C@@]5(C)CC[C@H](O[C@@H]6OC[C@H](O)[C@H](O)[C@H]6O)[C@@](C)(C=O)[C@@H]5CC[C@]43C)[C@@H]2C1`, the Activity entry in the assay with HL-60 [1] is “Not toxic”. In the assay with HL-60 [2], `CC1(C)CC[C@]2(C(=O)O)CC[C@]3(C)C(=CC[C@@H]4[C@@]5(C)CC[C@H](O[C@@H]6OC[C@H](O)[C@H](O)[C@H]6O)C(C)(C)[C@@H]5CC[C@]43C)[C@@H]2C1` showed a 50% inhibitory concentration (IC50) of 3.4 µg/mL (≈ 5.77 µM). For `C[C@@H]1O[C@@H](O[C@H]2[C@H](O)[C@@H](O)[C@H](OC[C@H]3O[C@@H](OC(=O)[C@]45CCC(C)(C)C[C@H]4C4=CC[C@@H]6[C@@]7(C)CC[C@H](O[C@@H]8OC[C@H](O)[C@H](O)[C@H]8O[C@@H]8O[C@H](CO)[C@@H](O)[C@H](O)[C@H]8O)[C@@](C)(CO)[C@@H]7CC[C@@]6(C)[C@]4(C)CC5)[C@H](O)[C@@H](O)[C@@H]3O)O[C@@H]2CO)[C@H](O)[C@H](O)[C@H]1O`, the Activity result in the assay with HL-60 [1] is “Not toxic”. In the case of `CC1(C)CC[C@]2(C(=O)O)CC[C@]3(C)C(=CC[C@@H]4[C@@]5(C)CC[C@H](O[C@@H]6OC[C@H](O)[C@H](O)[C@H]6O[C@@H]6O[C@H](CO)[C@@H](O)[C@H](O)[C@H]6O)C(C)(C)[C@@H]5CC[C@]43C)[C@@H]2C1`, half-maximal inhibition with HL-60 [2] (IC50) required 10.8 µg/mL (≈ 14.4 µM).

By IC50 is commonly meant the point on the concentration scale where inhibition reaches its midpoint. Read a low IC50 as inhibition by little substance.
